Measured values taken from ChEMBL document CHEMBL3244108, “Potential antitumor agents. Some sulfur-substituted derivatives of alpha- and beta-2'-deoxythioguanosine” (J Med Chem, 1977).

Key:
P388 = experiment: Antitumor activity in mouse P388 cells allografted in mouse assessed as increase in survival time at optimal dose administered qd on days 1 to 9 of challenge relative to control; format: functional
Summary of the method: (§1)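 Mouse leukemia survival test run under standard National Cancer Institute protocols. T/C = (treated-animal average survival time / control-animal average survival time) × 100%. Optimum dose is expressed as mg/kg/dose. T/C data were duplicated in separate experiments except where a footnote states that confirmation was not run.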

Mus musculus = organism: Mus musculus; experiment: Acute toxicity in mouse; format: organism-based; details: in vivo
L1210 [1] = experiment: Antitumor activity in mouse L1210 cells allografted in mouse assessed as increase in survival time at optimal dose administered qd on days 1 to 5 of challenge relative to control; format: functional; summary of the method: as §1
L1210 [2] = experiment: Inhibition of RNA synthesis in mouse L1210 cells assessed as inhibition of tritiated uridine incorporation into nucleic acids; format: functional; details: read-out: ED50 (the source's name)
Summary of the method: (§2)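 Cultured L1210 cells were labeled with tritiated thymidine (DNA) or tritiated uridine (RNA), and label incorporation into the isolated nucleic acids was measured. The ED50 is the drug concentration that inhibits this incorporation by 50%. Other details are referenced to earlier work.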

L1210 [3] = experiment: Inhibition of DNA synthesis in mouse L1210 cells assessed as inhibition of tritiated thymidine incorporation into nucleic acids; format: functional; details: read-out: ED50 (the source's name); summary of the method: as §2
L1210 [4] = experiment: Antitumor activity in mouse L1210 cells allografted in mouse assessed as increase in survival time at optimal dose administered qd on days 1 to 16 of challenge relative to control; format: functional; summary of the method: as §1
L1210 [5] = experiment: Antitumor activity in mouse L1210 cells allografted in mouse assessed as increase in survival time at optimal dose administered as single dose relative to control; format: functional; summary of the method: as §1
L1210 [6] = experiment: Antitumor activity in mouse L1210 cells allografted in mouse assessed as increase in survival time at 400 mg/kg administered as single dose relative to control; format: functional; summary of the method: as §1
L1210 [7] = experiment: Antitumor activity in mouse L1210 cells allografted in mouse assessed as increase in survival time at optimal dose administered qd on days 1 to 9 of challenge relative to control; format: functional; summary of the method: as §1

Cn1cnc([N+](=O)[O-])c1Sc1nc(N)nc2c1ncn2[C@H]1C[C@H](O)[C@@H](CO)O1
T/C (P388): 161% | Activity (Mus musculus): Non-toxic | T/C (L1210 [1]): 173% | EC50 (L1210 [2]): 11 µM | EC50 (L1210 [3]): 25 µM

CSc1nc(N)nc2c1ncn2[C@H]1C[C@H](O)[C@@H](CO)O1
Activity (Mus musculus): Non-toxic | T/C (L1210 [1]): 128% | EC50 (L1210 [2]): 24 µM | EC50 (L1210 [3]): 27 µM

Nc1nc2c(ncn2[C@@H]2C[C@H](O)[C@@H](CO)O2)c(=S)[nH]1
T/C (P388): 168% | T/C (L1210 [1]): 161% | T/C (L1210 [4]): 174% | EC50 (L1210 [2]): > 100 µM | EC50 (L1210 [3]): > 100 µM

Nc1nc(SCc2ccccc2)c2ncn([C@H]3C[C@H](O)[C@@H](CO)O3)c2n1
Activity (Mus musculus): Non-toxic | T/C (L1210 [5]): 172% | T/C (L1210 [6]): 157%

Nc1nc(SCc2ccccc2)c2ncn([C@@H]3C[C@H](O)[C@@H](CO)O3)c2n1
Activity (Mus musculus): Non-toxic | T/C (L1210 [1]): 144%

CSc1nc(N)nc2c1ncn2[C@@H]1C[C@H](O)[C@@H](CO)O1
T/C (P388): <125% | Activity (Mus musculus): Non-toxic | T/C (L1210 [1]): <125% | EC50 (L1210 [2]): > 100 µM | EC50 (L1210 [3]): > 100 µM

C=CCSc1nc(N)nc2c1ncn2[C@H]1C[C@H](O)[C@@H](CO)O1
T/C (P388): 181% | Activity (Mus musculus): Non-toxic | T/C (L1210 [1]): 179% | EC50 (L1210 [2]): 3 µM | EC50 (L1210 [3]): 5.5 µM

C=CCSc1nc(N)nc2c1ncn2[C@@H]1C[C@H](O)[C@@H](CO)O1
T/C (P388): <125% | Activity (Mus musculus): Non-toxic | T/C (L1210 [1]): <125% | EC50 (L1210 [2]): > 100 µM | EC50 (L1210 [3]): > 100 µM

Cc1cccc(CSc2nc(N)nc3c2ncn3[C@H]2C[C@H](O)[C@@H](CO)O2)n1
T/C (P388): <125% | Activity (Mus musculus): Non-toxic | T/C (L1210 [1]): 153% | EC50 (L1210 [2]): 31 µM | EC50 (L1210 [3]): 64 µM

Cc1cccc(CSc2nc(N)nc3c2ncn3[C@@H]2C[C@H](O)[C@@H](CO)O2)n1
T/C (P388): <125% | Activity (Mus musculus): Non-toxic | T/C (L1210 [1]): <125% | EC50 (L1210 [2]): 72 µM | EC50 (L1210 [3]): 79 µM

Cn1cnc([N+](=O)[O-])c1Sc1nc(N)nc2c1ncn2[C@@H]1C[C@H](O)[C@@H](CO)O1
T/C (P388): <125% | Activity (Mus musculus): Non-toxic | T/C (L1210 [1]): 137% | EC50 (L1210 [2]): > 100 µM | EC50 (L1210 [3]): > 100 µM

CC(=O)OC[C@H]1O[C@@H](n2cnc3c(=S)[nH]c(N)nc32)C[C@@H]1OC(C)=O
T/C (P388): 174% | T/C (L1210 [1]): 156%

CC(=O)OC[C@H]1O[C@H](n2cnc3c(=S)[nH]c(N)nc32)C[C@@H]1OC(C)=O
T/C (L1210 [1]): <125%

CSc1nc(NC(C)=O)nc2c1ncn2[C@H]1C[C@H](O)[C@@H](CO)O1
Activity (Mus musculus): Non-toxic | T/C (L1210 [1]): <125%

Nc1nc2c(ncn2[C@H]2C[C@H](O)[C@@H](CO)O2)c(=S)[nH]1 [ATEGANOSINE]
T/C (L1210 [7]): 208% | T/C (P388): 138% | T/C (L1210 [1]): 219% | EC50 (L1210 [2]): 50 µM | EC50 (L1210 [3]): > 100 µM
